In ChEMBL document CHEMBL3600355, “The importance of the 6- and 7-positions of tetrahydroisoquinolines as selective antagonists for the orexin 1 receptor” (Bioorg Med Chem, 2015):
Active and inactive are the calls of the source. No cut-off for these calls is given here.

Assays:
[1] = biological target: T1, Orexin receptor type 2 (Homo sapiens) (UniProt O43614); experiment: Antagonist activity at human OX2 receptor expressed in CHO-RD-HGA16 cells assessed as inhibition of orexin-A-induced calcium mobilization at 10 uM preincubated for 15 mins followed by orexin-A addition measured every 1.52 secs over 60 secs by calcium 5 dye-based fluorescence assay relative to control; assay type: functional, cell-based
T1 sequence (whole entry): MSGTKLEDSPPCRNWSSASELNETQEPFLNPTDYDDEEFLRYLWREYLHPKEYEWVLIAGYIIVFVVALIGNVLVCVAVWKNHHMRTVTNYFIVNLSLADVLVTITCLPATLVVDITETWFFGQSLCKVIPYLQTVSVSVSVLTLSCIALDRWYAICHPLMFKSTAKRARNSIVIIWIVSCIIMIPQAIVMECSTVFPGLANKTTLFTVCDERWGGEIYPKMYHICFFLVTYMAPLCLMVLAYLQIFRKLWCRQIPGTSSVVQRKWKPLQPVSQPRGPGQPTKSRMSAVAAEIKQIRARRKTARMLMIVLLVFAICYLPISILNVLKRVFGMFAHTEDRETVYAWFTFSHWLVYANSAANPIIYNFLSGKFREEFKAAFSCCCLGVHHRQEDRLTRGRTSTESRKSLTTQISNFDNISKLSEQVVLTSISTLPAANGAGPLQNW
How it was run: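 OX2 stable CHO-RD-HGA16 cells, Calcium 5 dye-loaded, were pre-incubated 15 min at 37°C with compound at 10 μM before orexin A addition. Calcium fluorescence was read every 1.52 s for 60 s and percent inhibition of the orexin A response recorded.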

[2] = biological target: T2, Orexin/Hypocretin receptor type 1 (Homo sapiens) (UniProt O43613); experiment: Competitive antagonist activity at human OX1 receptor expressed in CHO-RD-HGA16 cells assessed as inhibition of orexin-A-induced calcium mobilization preincubated for 1 hr followed by orexin-A addition measured every 1.52 secs over 60 secs by calcium 5 dye-based fluorescence assay; assay type: functional, cell-based
T2 sequence (whole entry): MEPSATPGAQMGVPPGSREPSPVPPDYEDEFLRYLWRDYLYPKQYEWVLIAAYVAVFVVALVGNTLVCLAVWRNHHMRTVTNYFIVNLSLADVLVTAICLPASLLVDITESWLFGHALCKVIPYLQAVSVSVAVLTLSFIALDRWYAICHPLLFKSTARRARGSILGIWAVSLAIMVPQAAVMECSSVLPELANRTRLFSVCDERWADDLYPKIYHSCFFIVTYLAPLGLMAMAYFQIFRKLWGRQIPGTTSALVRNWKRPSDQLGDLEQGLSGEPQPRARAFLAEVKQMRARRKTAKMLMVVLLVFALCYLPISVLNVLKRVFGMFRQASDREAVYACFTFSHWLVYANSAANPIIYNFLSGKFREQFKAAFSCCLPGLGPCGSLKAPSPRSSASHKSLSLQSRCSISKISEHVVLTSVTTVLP
How it was run: (§1)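 Curve-shift assay in human OX1 CHO-RD-HGA16 cells, with antagonist–receptor pre-incubation lengthened to 45 min or 1 hr before orexin A addition. Calcium 5 fluorescence was monitored, and each point is a composite of at least three experiments in duplicate.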

[3] = biological target: T2, Orexin/Hypocretin receptor type 1 (Homo sapiens); experiment: Competitive antagonist activity at human OX1 receptor expressed in CHO-RD-HGA16 cells assessed as inhibition of orexin-A-induced calcium mobilization preincubated for 45 mins followed by orexin-A addition measured every 1.52 secs over 60 secs by calcium 5 dye-based fluorescence assay; assay type: functional, cell-based; how it was run: as §1
[4] = biological target: T2, Orexin/Hypocretin receptor type 1 (Homo sapiens); experiment: Insurmountable antagonist activity at human OX1 receptor expressed in CHO-RD-HGA16 cells assessed as inhibition of orexin-A-induced calcium mobilization preincubated for 15 mins followed by orexin-A addition measured every 1.52 secs over 60 secs by calcium 5 dye-based fluorescence assay; assay type: functional, cell-based
How it was run: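 Human OX1 or OX2 stable CHO-RD-HGA16 cells were dye-loaded with Calcium 5, then given a single compound concentration for 15 min at 37°C. Orexin A serial dilutions were added at 19 s and fluorescence read every 1.52 s over 60 s. Orexin A EC50 curves were run with and without compound and fitted to a three-parameter logistic. Apparent Ke was taken from the right-shift; three independent experiments in duplicate, N=2 where Ke >10 μM.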

[5] = biological target: T2, Orexin/Hypocretin receptor type 1 (Homo sapiens); experiment: Competitive antagonist activity at human OX1 receptor expressed in CHO-RD-HGA16 cells assessed as inhibition of orexin-A-induced calcium mobilization compound treated simultaneous with orexin-A by fluorescence assay; assay type: functional, cell-based
How it was run: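 Antagonist and orexin A were added simultaneously to Calcium 5-loaded human OX1 CHO-RD-HGA16 cells, with calcium mobilization curve-shift measured. Data are composites of at least three experiments in duplicate.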

[6] = biological target: T2, Orexin/Hypocretin receptor type 1 (Homo sapiens); experiment: Agonist activity at human OX1 receptor expressed in CHO-RD-HGA16 cells assessed as induction of calcium mobilization at 10 uM measured every 1.52 secs over 60 secs by calcium 5 dye-based fluorescence assay; assay type: functional, cell-based
How it was run: (§2)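 Stable CHO-RD-HGA16 lines overexpressing human OX1 or OX2, plated overnight at 25,000 cells/well, 37°C, 5% CO2. Loaded 45 min with Calcium 5 dye in HBSS/20 mM HEPES/2.5 mM probenecid, pH 7.4. Compound tested alone at 10 μM; fluorescence (ex 485/em 525 nm) read every 1.52 s for 60 s.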

[7] = biological target: T1, Orexin receptor type 2 (Homo sapiens); experiment: Agonist activity at human OX2 receptor expressed in CHO-RD-HGA16 cells assessed as induction of calcium mobilization at 10 uM measured every 1.52 secs over 60 secs by calcium 5 dye-based fluorescence assay; assay type: functional, cell-based; how it was run: as §2
Homo sapiens [8] = species: Homo sapiens; experiment: Selectivity for human OX1 receptor over human OX2 receptor
Homo sapiens [9] = species: Homo sapiens; experiment: Selectivity ratio of Ke(app) for human OX2 receptor to Ke(app) for human OX1 receptor

Structure (SMILES)	inhibition [1] [%]	further results
CCOC(=O)CCCOc1ccc2c(c1)CCN(CC(=O)NCc1ccccc1)C2Cc1ccc(OC)c(OC)c1 (stereo not drawn)	< 50	Ke(app) [2]: 1000 nM; inhibition [3]: Active; inhibition [4]: Active; inhibition [5]: Active; Activity [6]: inactive; Activity [7]: inactive
COc1ccc(CC2c3ccc(OC(C)C)cc3CCN2CC(=O)NCc2ccccc2)cc1OC (stereo not drawn)	< 50	–
CCOC(=O)CCCCCCNc1ccc2c(c1)CCN(CC(=O)NCc1ccccc1)C2Cc1ccc(OC)c(OC)c1 (stereo not drawn)	< 50	–
COc1ccc(CC2c3ccc(N(C)CC4CC4)cc3CCN2CC(=O)NCc2ccccc2)cc1OC (stereo not drawn)	< 50	–
CCOC(=O)CNc1ccc2c(c1)CCN(CC(=O)NCc1ccccc1)C2Cc1ccc(OC)c(OC)c1 (stereo not drawn)	< 50	Activity [6]: inactive; Activity [7]: inactive
COc1ccc(CC2c3ccc(NC(=O)c4ccccc4)cc3CCN2CC(=O)NCc2ccccc2)cc1OC (stereo not drawn)	< 50	–
CCCCCCN(C)c1ccc2c(c1)CCN(CC(=O)NCc1ccccc1)C2Cc1ccc(OC)c(OC)c1 (stereo not drawn)	< 50	–
CCCCCNc1ccc2c(c1)CCN(CC(=O)NCc1ccccc1)C2Cc1ccc(OC)c(OC)c1 (stereo not drawn)	< 50	–
CCOC(=O)CCNc1ccc2c(c1)CCN(CC(=O)NCc1ccccc1)C2Cc1ccc(OC)c(OC)c1 (stereo not drawn)	< 50	Activity [6]: inactive; Activity [7]: inactive
CCCCCN(C)c1ccc2c(c1)CCN(CC(=O)NCc1ccccc1)C2Cc1ccc(OC)c(OC)c1 (stereo not drawn)	< 50	–
COc1ccc(CC2c3ccc(NCc4cccnc4)cc3CCN2CC(=O)NCc2ccccc2)cc1OC (stereo not drawn)	< 50	–
COc1ccc(CC2c3ccc(N4CCCC4)cc3CCN2CC(=O)NCc2ccccc2)cc1OC (stereo not drawn)	< 50	–
COc1ccc(CC2c3ccc(NCCCC(=O)OC(C)(C)C)cc3CCN2CC(=O)NCc2ccccc2)cc1OC (stereo not drawn)	< 50	Ke(app) [2]: 1010 nM; inhibition [3]: Active; inhibition [4]: Active; inhibition [5]: Active
CCCN(C)c1ccc2c(c1)CCN(CC(=O)NCc1ccccc1)C2Cc1ccc(OC)c(OC)c1 (stereo not drawn)	< 50	Activity [6]: inactive; Activity [7]: inactive
CCCNc1ccc2c(c1)CCN(CC(=O)NCc1ccccc1)C2Cc1ccc(OC)c(OC)c1 (stereo not drawn)	< 50	–
CCCOc1ccc2c(c1)CCN(CC(=O)NCc1ccccc1)C2Cc1ccc(OC)c(OC)c1 (stereo not drawn)	< 50	–
CCOC(=O)CCCNc1ccc2c(c1)CCN(CC(=O)NCc1ccccc1)C2Cc1ccc(OC)c(OC)c1 (stereo not drawn)	–	Activity [6]: inactive; Activity [7]: inactive
CCOC(=O)CCCCCCOc1ccc2c(c1)CCN(CC(=O)NCc1ccccc1)C2Cc1ccc(OC)c(OC)c1 (stereo not drawn)	< 50	–
COc1ccc(CC2c3ccc(NCCN4CCCCC4)cc3CCN2CC(=O)NCc2ccccc2)cc1OC (stereo not drawn)	< 50	–
COC(=O)CCCCNc1ccc2c(c1)CCN(CC(=O)NCc1ccccc1)C2Cc1ccc(OC)c(OC)c1 (stereo not drawn)	< 50	–
CCOC(=O)C(C)Nc1ccc2c(c1)CCN(CC(=O)NCc1ccccc1)C2Cc1ccc(OC)c(OC)c1 (stereo not drawn)	< 50	–
CCCN(CCC)c1ccc2c(c1)CCN(CC(=O)NCc1ccccc1)C2Cc1ccc(OC)c(OC)c1 (stereo not drawn)	< 50	–
COc1ccc(CC2c3ccc(NC(C)=O)cc3CCN2CC(=O)NCc2ccccc2)cc1OC (stereo not drawn)	< 50	–

Structure (SMILES)	inhibition [1] [%]	further results
COc1ccc(CC2c3ccc(OS(=O)(=O)c4ccccc4)cc3CCN2CC(=O)NCc2ccccc2)cc1OC (stereo not drawn)	< 50	–
COc1ccc(CC2c3ccc(NCc4ccncc4)cc3CCN2CC(=O)NCc2ccccc2)cc1OC (stereo not drawn)	< 50	–
COc1ccc(CC2c3ccc(NCc4ccccc4)cc3CCN2CC(=O)NCc2ccccc2)cc1OC (stereo not drawn)	< 50	–
CCOc1ccc2c(c1)C(Cc1ccc(OC)c(OC)c1)N(CC(=O)NCc1ccccc1)CC2 (stereo not drawn)	< 50	Ratio Ke (Homo sapiens [8]): 268; Activity [6]: inactive; Activity [7]: inactive
COc1ccc(CC2c3ccc(NCCCCOc4ccccc4)cc3CCN2CC(=O)NCc2ccccc2)cc1OC (stereo not drawn)	< 50	–
CCCCCCNc1ccc2c(c1)CCN(CC(=O)NCc1ccccc1)C2Cc1ccc(OC)c(OC)c1 (stereo not drawn)	< 50	–
COc1ccc(CC2c3ccc(N4CCCCC4)cc3CCN2CC(=O)NCc2ccccc2)cc1OC (stereo not drawn)	< 50	–
COc1ccc(CC2c3ccc(NC(=O)Nc4ccccc4)cc3CCN2CC(=O)NCc2ccccc2)cc1OC (stereo not drawn)	< 50	–
CCCOc1ccc2c(c1)C(Cc1ccc(OC)c(OC)c1)N(CC(=O)NCc1ccccc1)CC2 (stereo not drawn)	–	Ratio Ke (Homo sapiens [9]): 108; Activity [6]: inactive; Activity [7]: inactive
CCCCCCNC(=O)Nc1ccc2c(c1)CCN(CC(=O)NCc1ccccc1)C2Cc1ccc(OC)c(OC)c1 (stereo not drawn)	< 50	–
COc1ccc(CC2c3ccc(NCCCc4ccccc4)cc3CCN2CC(=O)NCc2ccccc2)cc1OC (stereo not drawn)	< 50	–
COc1ccc(CCNc2ccc3c(c2)CCN(CC(=O)NCc2ccccc2)C3Cc2ccc(OC)c(OC)c2)cc1OC (stereo not drawn)	< 50	inhibition [2]: Active; Ke(app) [3]: 2180 nM; inhibition [4]: Active; inhibition [5]: Active
COc1ccc(CC2c3ccc(NCC4CC4)cc3CCN2CC(=O)NCc2ccccc2)cc1OC (stereo not drawn)	< 50	–
COc1ccc(CC2c3ccc(N(C)C)cc3CCN2CC(=O)NCc2ccccc2)cc1OC (stereo not drawn)	< 50	–
COc1ccc2c(c1)C(Cc1ccc(OC)c(OC)c1)N(CC(=O)NCc1ccccc1)CC2 (stereo not drawn)	–	Activity [6]: inactive; Activity [7]: inactive
CCCCOc1ccc2c(c1)C(Cc1ccc(OC)c(OC)c1)N(CC(=O)NCc1ccccc1)CC2 (stereo not drawn)	< 50	Activity [6]: inactive; Activity [7]: inactive
COc1ccc(CC2c3ccc(OCC(F)(F)F)cc3CCN2CC(=O)NCc2ccccc2)cc1OC (stereo not drawn)	< 50	–
COc1ccc(CC2c3ccc(NC(C)C)cc3CCN2CC(=O)NCc2ccccc2)cc1OC (stereo not drawn)	< 50	–
COc1ccc(CC2c3ccc(N(C)Cc4ccccc4)cc3CCN2CC(=O)NCc2ccccc2)cc1OC (stereo not drawn)	< 50	–
COc1ccc(CC2c3ccc(NS(C)(=O)=O)cc3CCN2CC(=O)NCc2ccccc2)cc1OC (stereo not drawn)	< 50	–
COc1ccc(CC2c3ccc(NCC(=O)N(C)C)cc3CCN2CC(=O)NCc2ccccc2)cc1OC (stereo not drawn)	< 50	–
COc1ccc(CC2c3ccc(OCc4ccccc4)cc3CCN2CC(=O)NCc2ccccc2)cc1OC (stereo not drawn)	< 50	–
COc1ccc(CC2c3cc(OC(C)C)ccc3CCN2CC(=O)NCc2ccccc2)cc1OC (stereo not drawn)	< 50	Ratio Ke (Homo sapiens [8]): 201; Activity [6]: inactive; Activity [7]: inactive
